Key:
[1] = test system: Mus musculus; assay: In vivo antinociceptive activity was measured using mouse grid shock (MGS) assay in mice upon subcutaneous administration; format: functional; conditions: sc
Summary of the method: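 Mice dosed sc by body weight, then shocked via stainless steel grid floor 30 min later. Vocalization detected acoustically. Percent increase in latency = (postdrug − predrug)/(cutoff − predrug) × 100 per animal, averaged per dose. Ten mice per dose and for controls. ED50 derived.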

[2] = test system: Mus musculus; assay: Compound was tested for its ability to induce salivation in mice upon subcutaneous administration; format: functional; conditions: sc
Summary of the method: (§1)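 Mice dosed sc, scored just before the 30-min postdrug grid-shock test. Salivation or tremor rated 0–3 per animal. Scores multiplied by number of mice, summed per group (n = 10), and expressed as % of maximum sum (30). ED50 derived.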

[3] = target: T1, Muscarinic acetylcholine receptor M4 (Homo sapiens, UniProt P08173); assay: Compound was evaluated for its ability to displace [3H]- N-methyl-scopolamine ([3H]-NMS) binding to cloned CHO cell lines expressing Muscarinic acetylcholine receptor M4; format: cell-based
T1 sequence (P08173 whole entry): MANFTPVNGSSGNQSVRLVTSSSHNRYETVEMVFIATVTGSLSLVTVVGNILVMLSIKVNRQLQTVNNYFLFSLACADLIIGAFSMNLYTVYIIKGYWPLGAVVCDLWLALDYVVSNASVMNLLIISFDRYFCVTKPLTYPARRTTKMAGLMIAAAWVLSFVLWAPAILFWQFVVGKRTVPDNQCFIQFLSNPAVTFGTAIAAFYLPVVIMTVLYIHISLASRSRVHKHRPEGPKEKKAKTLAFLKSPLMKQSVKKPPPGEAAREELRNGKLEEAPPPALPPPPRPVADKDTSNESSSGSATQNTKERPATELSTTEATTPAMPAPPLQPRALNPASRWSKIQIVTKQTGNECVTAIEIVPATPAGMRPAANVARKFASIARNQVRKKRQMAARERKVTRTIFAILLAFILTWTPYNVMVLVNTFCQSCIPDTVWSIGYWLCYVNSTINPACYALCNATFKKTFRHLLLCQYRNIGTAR

[4] = target: T2, Muscarinic acetylcholine receptor M1 (Homo sapiens, UniProt P11229); assay: (§2) Compound was evaluated for its ability to displace [3H]N-methylscopolamine ([3H]NMS) binding to cloned CHO cell lines expressing Muscarinic acetylcholine receptor M1; format: cell-based
T2 sequence (P11229 whole entry): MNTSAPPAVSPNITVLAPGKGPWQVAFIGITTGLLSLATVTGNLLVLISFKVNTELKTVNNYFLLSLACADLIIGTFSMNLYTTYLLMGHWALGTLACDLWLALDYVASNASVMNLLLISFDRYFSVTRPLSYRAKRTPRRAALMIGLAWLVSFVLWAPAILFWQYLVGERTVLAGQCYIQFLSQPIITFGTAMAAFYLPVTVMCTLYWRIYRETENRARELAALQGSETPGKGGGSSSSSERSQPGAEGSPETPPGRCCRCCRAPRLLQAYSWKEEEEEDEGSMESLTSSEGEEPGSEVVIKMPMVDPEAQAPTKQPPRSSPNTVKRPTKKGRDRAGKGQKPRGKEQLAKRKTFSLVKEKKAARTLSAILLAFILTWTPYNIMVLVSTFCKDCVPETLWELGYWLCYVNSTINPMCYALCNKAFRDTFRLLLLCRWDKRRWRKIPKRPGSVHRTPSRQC

[5] = target: Muscarinic acetylcholine receptor M3 (Homo sapiens, UniProt P20309); assay: Compound was evaluated for its ability to displace [3H]N-methylscopolamine ([3H]NMS) binding to cloned CHO cell lines expressing Muscarinic acetylcholine receptor M3; format: cell-based
Chain of Muscarinic acetylcholine receptor M3 (P20309 whole entry): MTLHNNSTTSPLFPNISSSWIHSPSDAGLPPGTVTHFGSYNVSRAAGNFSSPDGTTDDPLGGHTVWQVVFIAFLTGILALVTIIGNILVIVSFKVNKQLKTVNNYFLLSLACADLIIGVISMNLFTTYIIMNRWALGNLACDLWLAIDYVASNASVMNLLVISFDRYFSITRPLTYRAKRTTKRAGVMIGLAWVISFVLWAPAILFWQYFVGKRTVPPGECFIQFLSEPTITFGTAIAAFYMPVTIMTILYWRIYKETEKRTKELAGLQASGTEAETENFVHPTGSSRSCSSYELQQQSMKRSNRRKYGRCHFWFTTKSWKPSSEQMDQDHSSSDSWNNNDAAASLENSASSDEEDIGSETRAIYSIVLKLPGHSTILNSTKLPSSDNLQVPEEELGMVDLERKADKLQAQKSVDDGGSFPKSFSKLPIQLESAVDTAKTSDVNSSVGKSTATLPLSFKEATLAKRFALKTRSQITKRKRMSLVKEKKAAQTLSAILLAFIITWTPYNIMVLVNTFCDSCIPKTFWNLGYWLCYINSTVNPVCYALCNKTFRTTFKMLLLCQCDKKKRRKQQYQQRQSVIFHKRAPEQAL

[6] = target: T3, Muscarinic acetylcholine receptor M5 (Homo sapiens, UniProt P08912); assay: Compound was evaluated for its ability to displace [3H]- N-methyl-scopolamine ([3H]NMS) binding to cloned CHO cell lines expressing Muscarinic acetylcholine receptor M5; format: cell-based
T3 sequence (P08912 whole entry): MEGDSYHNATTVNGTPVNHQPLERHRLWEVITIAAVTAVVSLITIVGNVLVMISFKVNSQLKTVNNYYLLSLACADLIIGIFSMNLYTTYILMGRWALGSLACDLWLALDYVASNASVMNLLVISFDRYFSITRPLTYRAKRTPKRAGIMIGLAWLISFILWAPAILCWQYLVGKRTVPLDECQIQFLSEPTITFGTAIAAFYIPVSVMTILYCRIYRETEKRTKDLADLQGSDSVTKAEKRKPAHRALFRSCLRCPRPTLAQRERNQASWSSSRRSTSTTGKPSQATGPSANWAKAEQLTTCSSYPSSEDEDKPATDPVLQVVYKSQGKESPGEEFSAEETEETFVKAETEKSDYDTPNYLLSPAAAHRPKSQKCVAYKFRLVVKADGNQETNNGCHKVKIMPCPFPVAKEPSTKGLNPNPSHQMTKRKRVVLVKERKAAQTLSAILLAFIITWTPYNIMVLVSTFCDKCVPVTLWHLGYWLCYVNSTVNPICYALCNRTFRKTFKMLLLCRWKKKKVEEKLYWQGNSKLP

[7] = target: T4, Muscarinic acetylcholine receptor M2 (Homo sapiens, UniProt P08172); assay: Compound was evaluated for its ability to displace [3H]- N-methyl-scopolamine ([3H]NMS) binding to cloned CHO cell lines expressing Muscarinic acetylcholine receptor M2; format: cell-based
T4 sequence (P08172 whole entry): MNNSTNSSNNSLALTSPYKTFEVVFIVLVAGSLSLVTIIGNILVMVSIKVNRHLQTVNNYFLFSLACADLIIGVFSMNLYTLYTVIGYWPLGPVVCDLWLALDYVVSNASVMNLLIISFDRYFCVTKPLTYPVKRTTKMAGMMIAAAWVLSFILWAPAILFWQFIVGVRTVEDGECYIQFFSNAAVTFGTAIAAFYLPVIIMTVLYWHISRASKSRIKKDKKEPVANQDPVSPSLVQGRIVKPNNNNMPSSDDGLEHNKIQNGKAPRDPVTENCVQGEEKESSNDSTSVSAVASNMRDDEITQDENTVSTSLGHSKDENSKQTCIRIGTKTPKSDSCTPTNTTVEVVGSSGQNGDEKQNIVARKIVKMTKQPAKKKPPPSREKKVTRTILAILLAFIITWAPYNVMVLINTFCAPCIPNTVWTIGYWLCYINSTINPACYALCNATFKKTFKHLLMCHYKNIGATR

[8] = target: Muscarinic acetylcholine receptor; assay: In vitro Binding affinity was measured on Muscarinic acetylcholine receptor on rat brain membranes using [3H]oxotremorine-M; design: species or system Membrane
Summary of the method: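 Rat brain homogenate washed by 40000g centrifugation and resuspended in Hepes pH 7.4. Incubated with 1.0 nM (final) [3H]Oxo-M for 30 min at 25 °C. […] Filtered on glass fiber, washed with ice-cold buffer, scintillation counted. IC50 from at least four concentrations in triplicate, Hill equation.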

[9] = test system: Mus musculus; assay: Compound was tested for its ability to induce tremors in mice subcutaneous administration; format: functional; conditions: sc; summary of the method: as §1
[10] = target: T2, Muscarinic acetylcholine receptor M1; assay: as §2; format: cell-based; remark: listed apart in the source
Summary of the method: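 Membranes from CHO cells expressing cloned m1 receptor, prepared in 20 mM sodium phosphate pH 7.4 (200g spin, then 40000g for 45 min at 4 °C; stored −80 °C). 23–45 μg protein incubated with [3H]NMS (5 nM as added) and test compound for 2 h. WGA-coated SPA beads added, counted after a further 2 h.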

[11] = target: Muscarinic acetylcholine receptor; assay: In vitro Binding affinity was measured against Muscarinic acetylcholine receptor on rat brain membranes using [3H]oxotremorine-M

Row | SMILES | ED50 [1] [mg/kg] | ED50 [2] [mg/kg] | IC50 [3] [µM] | IC50 [4] [µM] | IC50 [5] [µM] | IC50 [6] [µM] | IC50 [7] [µM] | IC50 [8] [µM] | ED50 [9] [mg/kg] | IC50 [10] [µM] | IC50 [11] [µM]
1 | CN1CCC2=C(C1)c1nsnc1SC2 | 10.4 | 13 | 14.5 | 20.5 | 9.7 | 23 | 2.2 | 0.0278 | > 30 | – | –
2 | c1cc2nsnc2c2c1CCNC2 | 4.4 | 5.1 | 100 | 100 | 100 | 100 | 6.7 | 0.0445 | 6.4 | – | –
3 | CSc1nsnc1C1=CCCN(C)C1 | 4 | 6 | 1.2 | – | 1.6 | 2.1 | 0.48 | 0.0045 | > 10 | 1.8 | –
4 | C1Cc2sc3nsnc3c2CN1 | 4.6 | 8.8 | – | – | – | – | – | 0.0355 | 15.8 | – | –
5 | CSc1nsnc1C1=CCCNC1 | 1.8 | 7.4 | – | – | – | – | – | 0.0076 | 4.5 | – | –
6 | CSc1nsnc1C1=C(C)CCN(C)C1 | > 30 | > 30 | > 100 | > 100 | > 100 | 100 | 100 | > 0.5 | > 30 | – | –
7 | COC(=O)C1=CCCN(C)C1 [ARECOLINE] | 16 | 15 | – | – | – | – | – | – | 15 | – | –
8 | O=C1CCCN1CC#CCN1CCCC1 [OXOTREMORINE] | 0.038 | 0.2 | 5 | 9 | 17 | 8 | 0.4 | – | 0.2 | – | 0.005

Reference: ChEMBL document CHEMBL1131636, “Conformationally constrained analogues of the muscarinic agonist 3-(4-(methylthio)-1,2,5-thiadiazol-3-yl)-1,2,5,6-tetrahydro-1-methylpyr idine. Synthesis, receptor affinity, and antinociceptive activity” (J Med Chem, 1998)
